The list is not random: actives were taken first. Their share in the collection is about 3.5%.
RGS4 block – RGS4 inhibitors, primary screen, cell-based, HEK293 M3R inducible RGS4, calcium flux. Fluo-4 calcium flux; active compounds read high; triggered by carbachol at its EC20. B-score at 10 µM. 0.45% of 310,000 active. AID 463165, 2010;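 active = B-score, a plate-corrected calcium signal, over three deviations above library mean, with baseline fluorescence within five deviations of library mean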;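 note: RGS4 expression induced by doxycycline in cells with stable M3 receptor; B-score is computed from the integrated fluorescence ratio over baseline after carbachol; higher B-score means a larger calcium signal and so more RGS4 inhibition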
Target sequence (P49798 whole entry, looked up): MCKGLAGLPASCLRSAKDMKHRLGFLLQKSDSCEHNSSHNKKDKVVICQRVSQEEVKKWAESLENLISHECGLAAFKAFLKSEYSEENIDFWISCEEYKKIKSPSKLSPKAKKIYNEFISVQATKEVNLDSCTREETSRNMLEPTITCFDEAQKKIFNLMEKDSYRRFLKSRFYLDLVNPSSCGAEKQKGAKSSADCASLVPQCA
MrgX1 antagonist – antagonists of human MrgX1 receptor, primary screen, HEK293 cells, Fluo-4 calcium flux; Mas-related G-protein coupled receptor member X1 (Homo sapiens), Q96LB2; BAM8-22 antagonism; active compounds read low; B-score at 10 µM; 1.3% of 310,000 active;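 active = calcium-response B-score plate-corrected more than 3 library SD below zero, starting fluorescence within 5 deviations, no agonist response on first addition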;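 note: peak minus trough fluorescence over baseline after final BAM8-22 challenge near maximal dose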
Target sequence (Q96LB2 whole entry, looked up): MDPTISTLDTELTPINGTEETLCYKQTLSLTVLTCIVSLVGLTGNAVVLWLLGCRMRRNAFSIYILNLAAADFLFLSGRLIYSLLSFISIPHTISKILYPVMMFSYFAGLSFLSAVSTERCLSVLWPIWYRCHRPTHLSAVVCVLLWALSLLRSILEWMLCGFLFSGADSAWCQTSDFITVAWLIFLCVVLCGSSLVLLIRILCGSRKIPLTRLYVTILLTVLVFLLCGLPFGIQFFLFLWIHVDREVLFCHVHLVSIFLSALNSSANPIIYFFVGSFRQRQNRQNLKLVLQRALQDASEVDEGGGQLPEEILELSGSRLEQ
RGS4 act – RGS4 potentiators or activators, primary screen, cell-based, HEK293 M3R inducible RGS4, calcium flux | carbachol calcium flux Fluo4; active compounds read low | 0.92% of 310,000 active | B-score at 10 µM;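 active = B-score of the integrated calcium signal more than 4 SD below the library mean, with starting fluorescence not abnormally high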;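 note: negative B-score means reduced calcium response which marks RGS4 activation or potentiation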
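System – HEK293 FlpIn-TREx cells, stable M3R, doxycycline-inducible RGS4 · Reagent – ECmax carbachol challenge · Times – compound preincubation 20 min at room temperature before agonist · Technique – Fluo4 fluorescence kinetic imaging of calcium · Measure – B score of integrated Fluo4 ratio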
MrgX1 agonist – agonists of human MrgX1 receptor, primary screen, HEK293 cells, Fluo-4 calcium flux | Fluo-4 calcium fluorescence, agonist mode; active compounds read high | B-score at 10 µM | Mas-related G-protein coupled receptor member X1 (Homo sapiens), Q96LB2 | AID 588627, 2011 | 0.44% of 310,000 active;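 active = calcium response B-score plate-corrected fluorescence ratio at least 3 library SD, with starting fluorescence B-score inside 5 SD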
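System: HEK293 cells stably expressing human MrgX1 receptor; Dosing: test compound in the initial addition of three; Schedule: overnight plating, then 30 min 37 °C plus 30 min room-temperature dye loading; Detection: kinetic calcium dye fluorescence, Fluo-4 NW; Controls: per-plate positive and negative controls for Z′ factor.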
MrgX1 allo act – positive allosteric modulators of MrgX1, primary screen, HEK293 cells, Fluo-4 calcium flux. B-score at 10 µM. 0.63% of 310,000 active. FDSS; active compounds read high. AID 588675, 2011;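 active = plate-corrected calcium response at least 3 library SD above typical, normal starting fluorescence, not activating the receptor alone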;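 note: compound read alongside a low EC10 to EC30 dose of BAM8-22 agonist; peak minus trough fluorescence over baseline measured at the second addition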
MrgX1 antag conf – MrgX1 receptor antagonists, duplicate retest, confirmation, HEK293 cells, Fluo-4 calcium flux; shares compounds with MrgX1 antagonist; remaining BAM8-22 calcium response % of control (active compounds read low), % at 10 µM; AID 602420, 2012; 19% of 2,300 active; BAM8-22 calcium flux; active compounds read low;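 active = remaining agonist calcium response no higher than 100% minus 3 SD of agonist-only control wells, with starting fluorescence near control levels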;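 note: agonist BAM8-22 given at a near maximal EC90 to ECmax level; peak minus minimum fluorescence divided by baseline after agonist addition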
HEK293 Ca flux – nonspecific calcium signal in parental HEK293, confirmation, counter-screen for MrgX1 antagonist project, parental HEK293 cells, Fluo-4 calcium flux | fluorescence ratio F(max-min)/F0 at 10 µM | shares compounds with MrgX1 antagonist | 2% of 4,000 active | Fluo-4 calcium fluorescence, FDSS;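 active = duplicate-averaged calcium fluorescence ratio at least three times the standard deviation of buffer wells, a nonspecific response in parental cells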
HEK293 Ca counter – calcium response in parental HEK293 cells, primary screen, counter-screen for MrgX1 allosteric activator project, cell-based, Fluo-4 calcium flux, duplicate. shares compounds with MrgX1 antagonist. Fluo-4 fluorescence ratio; active compounds read high. fluorescence ratio F(max-min)/F0 at 10 µM. 0.4% of 4,000 active;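 active = calcium fluorescence ratio, averaged over duplicates, at least 3 SD of the buffer-well ratio, meaning a nonspecific response in receptor-free cells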;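 note: untransfected parental HEK293 lacking MrgX1 used as counterscreen for MrgX1 allosteric activators; fluorescence change taken during the second addition on a kinetic imager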
HEK293 Ca cntr2 – calcium response in parental HEK293 cells, primary screen, counter-screen for MrgX1 agonist project, cell-based, Fluo-4 calcium flux, duplicate, agonist mode. shares compounds with MrgX1 antagonist. 8.7% of 4,000 active. fluorescence ratio F(max-min)/F0 at 10 µM. Fluo-4 calcium fluorescence (FDSS); active compounds read high;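 active = calcium fluorescence ratio at least three times the spread of buffer wells, meaning a non-specific response in parental cells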
A number is an active result; - = inactive; . = no result shown.

SMILES	RGS4 block	MrgX1 antagonist	RGS4 act	MrgX1 agonist	MrgX1 allo act	MrgX1 antag conf	HEK293 Ca flux	HEK293 Ca counter	HEK293 Ca cntr2
Cc1ccsc1-c1nc(CSCC(=O)NCc2ccc3c(c2)OCO3)c(C)o1	-	-4.8	-	-	-	-	-	-	51
O=S(=O)(NCCc1csc(-c2cccnc2)n1)c1ccc(Cl)s1	-	-4.9	-	-	-	79%	-	-	-
CC(Cc1cccs1)NC(=S)Nc1ccc(Cl)c(Cl)c1 (configuration not stated)	-	-6.8	-	-	-	-	-	-	-
CC(C)c1ccccc1NC(=O)CNC(C)c1ccc(F)cc1 (configuration not stated)	-	-	-	-	-	.	.	.	.
CCCn1c(C(C)NS(=O)(=O)c2ccccc2)n[nH]c1=S (configuration not stated)	-	-	-	-	-	.	.	.	.
CCC1=NN(C(=O)c2cccc([N+](=O)[O-])c2)C(O)(c2ccc(C)cc2)C1 (configuration not stated)	-	-	-	-	-	.	.	.	.
CCN(CC)c1ccc(/C=C/C(=O)c2cccnc2)cc1	-	-	-	-	-	.	.	.	.
O=C(c1cc(-c2ccc(Cl)cc2Cl)on1)N1CCCCCC1	-	-5.3	-	-	-	-	-	-	-
CC1CN(C(=S)NC(=O)c2ccc([N+](=O)[O-])cc2)CC(C)O1 (configuration not stated)	-	-	-	-	-	.	.	.	.
Cc1cc(C)c(C)c(S(=O)(=O)NCCCN2CCCC2=O)c1C	-	-5.44	-	-	-	-	-	-	-
Cc1c(C(=O)O)[nH]c2c1C(=O)CC(c1ccc(Cl)cc1)C2 (configuration not stated)	-	-4.51	-	-	-	-	-	-	-
CCOC(=O)Nc1ccc2c(CN3C(=O)NC(CC)(CC)C3=O)cc(=O)oc2c1	-	-4.7	-	-	-	81%	-	-	-
CCCNc1c(F)c(F)c2c(C)c3ccccc3nc2c1F	-	-6	-7.5	-	-	-	0.36	-	90
CCCC[C@@H]1CNC(=O)C(=O)N1CC(C)(C)C	-	-7.2	-	-	-	-	-	-	-
C/C(Cl)=C/Cn1c(N2CCCC2)nc2c1c(=O)[nH]c(=O)n2C	-	-	-	-	-	.	.	.	.
Nn1cnc2cc3ccccc3cc2c1=O	-	-	-	-	-	.	.	.	.
COc1ccc(-c2nnn(CC(=O)c3ccccc3)n2)cc1OC	-	-4.7	-	-	-	-	-	-	-
O=C(CSc1nnc(NC(=O)C2CC(=O)N(c3ccc(F)cc3)C2)s1)NC1CCCC1 (configuration not stated)	-	-4.88	-	-	-	-	-	-	-
CCCn1c(NCc2ccccn2)nc2ccccc21	-	-	-	-	-	.	.	.	.
Cc1ccc(Cl)c(OCC(=O)Nc2sc(C)c(C)c2C#N)c1	-	-7.9	-	-	-	-	-	-	-
COc1ccc(C2(C)NC(=O)N(CC(=O)Nc3cccnc3Cl)C2=O)cc1 (configuration not stated)	-	-	-	-	-	.	.	.	.
Cc1ccc(NC(=O)CCNS(=O)(=O)c2ccc(Br)cc2)cc1S(=O)(=O)N1CCOCC1	-	-	-	-	-	.	.	.	.
Cc1cccc(-c2nc(CSc3nc4c(c(=O)[nH]3)CCC4)c(C)o2)c1	-	-8.42	-	-	-	81.5%	-	-	-
CC1(c2ccc(OC(F)F)cc2)NC(=O)N(CC(=O)Nc2ccc3c(c2)OCO3)C1=O (configuration not stated)	-	-6.3	-	-	-	-	-	-	-
COc1nc(Nc2ccccc2F)nc(OC)n1	-	-8.05	-	-	-	-	-	-	-
SMILES	RGS4 block	MrgX1 antagonist	RGS4 act	MrgX1 agonist	MrgX1 allo act	MrgX1 antag conf	HEK293 Ca flux	HEK293 Ca counter	HEK293 Ca cntr2
CCOC(=O)/C(C(N)=NCCCO)=C(/O)c1ccccc1	-	-	-	-	-	.	.	.	.
Cc1nc(NCc2ccccn2)c2c3c(sc2n1)CCCC3	-	-5.2	-	-	-	-	-	-	-
CCc1ccc(OCCNC(=O)c2ccccc2SCc2ccc(F)cc2)cc1	-	-	-	-	-	.	.	.	.
N#Cc1ccc(C(=O)Nc2nnc(-c3cccs3)o2)cc1	-	-	-	-	-	.	.	.	.
O=C(NCc1cn2ccsc2n1)c1cccc(C(F)(F)F)c1	-	-	-	-	-	.	.	.	.
C=CCc1c(C)nc2c(-c3ccccc3)cnn2c1N1CCOCC1	-	-	-	-	-	.	.	.	.
CC(C)(C)[C@H]1C=C(C(=O)NCc2ccccc2)O[C@@H](OCCCCO)C1	-	-	-	-	-	.	.	.	.
Cc1ccc2c(c1)nnn2C1CCN(S(=O)(=O)c2ccc(C(=O)NC3CCCC3)cc2)CC1	-	-	-	-	-	.	.	.	.
NC(=O)c1ccsc1NC(=O)CSc1ccccc1F	-	-4.9	-	-	-	-	-	-	-
CC(=O)Nc1ccc(NC(=O)CC(C)n2ccnc2)cc1 (configuration not stated)	-	-7	-	-	-	-	-	-	-
Cc1ccc(C(=O)C2=C(O)C(=O)N(Cc3cccnc3)C2c2ccc(Br)cc2)o1 (configuration not stated)	-	-11	-	-	-	-	-	-	-
O=C1CC(=O)N(CCc2ccccc2)C(=O)N1CCc1ccccc1	-	-11	-	-	-	79%	-	-	-
Cc1ccc(S(=O)(=O)N/N=C/c2cccc3c2OCCO3)cc1	-	-	-	-	-	.	.	.	.
CC1CCCN(C(=O)C2c3ccccc3C(=O)N3CCc4ccccc4C23)C1 (configuration not stated)	-	-5.5	-	-	-	-	-	-	-
COc1cccc(OC)c1C(=O)Nc1ccc(S(=O)(=O)N2CCCCC2)cc1	-	-	-	-	-	.	.	.	.
COc1ccc(CNC(=O)C2CCN(c3nnc(N4CCCC4=O)s3)CC2)cc1	-	-5.3	-	-	-	-	-	-	-
O=C(O)CCN1C(=O)NC2(CCCC2)C1=O	-	-7.3	-	-	-	-	-	-	-

Compound activity: PubChem, Johns Hopkins Ion Channel Center
